TPT1 inhibitor: Candida albicans TPT1 enzyme inhibitors, primary screen, biochemical, fluorescence polarization | tRNA 2'-phosphotransferase TPT1 (Candida albicans SC5314) | recombinant caTPT1, FP RNA substrate dephosphorylation | inhibition, % at 5 µM | 300,000 tested, 0.81% active;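 active means inhibition above the mean of all tested compounds plus 3 SD, set per screening campaign, cut at about 24% in these data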
CSN deneddyl inh: inhibitors of CSN-mediated cullin deneddylation, primary screen, biochemical, fluorescence polarization, uHTS. Purified CSN, SCF-Nedd8-OG deneddylation. inhibition, % at 12.5 µM. 360,000 tested, 0.38% active. AID 651999, 2013;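 active means pattern-corrected inhibition above about 35%, with an unprinted fluorescence ratio check between 0.5 and 1.5, limit read from the data, passing the limit was not always enough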
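Material: purified human Csn5 enzyme expressed in HEK293T cells / Medium: Tris buffer pH 7.5, NaCl, DTT, Tween-20, trehalose, ovalbumin / Compound dosing: 12.5 µM single point / Schedule: 90 min incubation of compound, enzyme and substrate at room temperature / Signal: fluorescence polarization of the substrate / Control set: no-enzyme wells high, enzyme-with-substrate wells low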
Rev-erbA mod: modulators of Rev-erb alpha DNA binding, primary screen, biochemical, FITC-DNA, fluorescence polarization, uHTS. 370,000 tested, 0.79% active. activity, % at 10 µM. Rev-erbα–FITC-DNA binding, 90 min. Nuclear receptor subfamily 1 group D member 1 (Homo sapiens), P20393;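 active means activity above about 14%, limit read from the data; passing the limit was not always enough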
Target sequence (P20393 whole entry, looked up): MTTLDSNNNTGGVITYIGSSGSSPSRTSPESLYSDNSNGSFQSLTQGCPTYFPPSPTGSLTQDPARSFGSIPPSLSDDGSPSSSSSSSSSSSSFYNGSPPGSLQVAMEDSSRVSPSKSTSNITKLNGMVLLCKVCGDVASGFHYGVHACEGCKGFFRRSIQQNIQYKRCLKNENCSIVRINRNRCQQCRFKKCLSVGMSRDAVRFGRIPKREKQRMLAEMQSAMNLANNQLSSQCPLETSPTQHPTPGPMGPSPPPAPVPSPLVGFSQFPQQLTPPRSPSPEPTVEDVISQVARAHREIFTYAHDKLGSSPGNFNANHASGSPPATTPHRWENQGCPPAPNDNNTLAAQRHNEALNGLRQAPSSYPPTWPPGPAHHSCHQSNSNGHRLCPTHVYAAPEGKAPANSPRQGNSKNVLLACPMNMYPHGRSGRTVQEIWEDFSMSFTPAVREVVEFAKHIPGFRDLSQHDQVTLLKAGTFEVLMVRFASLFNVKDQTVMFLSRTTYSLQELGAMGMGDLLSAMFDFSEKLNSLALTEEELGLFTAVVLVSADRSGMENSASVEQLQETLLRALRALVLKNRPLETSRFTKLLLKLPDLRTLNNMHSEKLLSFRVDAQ
HNF4A DNA FP: change in binding of human HNF4A to DNA, primary screen, biochemical, fluorescence polarization, FITC-DNA; Hepatocyte nuclear factor 4-alpha (Homo sapiens), P41235; 1 h; activity change, % at 10 µM; 360,000 tested, 0.3% active; AID 1224865, 2016; in the data active means activity change above about 30%, passing the limit was not always enough
Numbers stand for hits; – = inactive; · = no result shown. A selection: hits, their analogues and other compounds. The true share with any hit is near 1.7%.

SMILES	TPT1 inhibitor	CSN deneddyl inh	Rev-erbA mod	HNF4A DNA FP
CC(=O)N1CCc2cc(N=NC3=C(O)CCCC3=O)ccc21	–	–	–	43.4
Nc1ccc2c(c1)C(=NO)c1cc([N+](=O)[O-])ccc1-2	·	–	–	52
COC(=O)c1cc(S(=O)(=O)NCC2CCN(C(=O)C(=O)c3cccs3)CC2)cs1	·	·	–	·
O=C(NNc1cc(N2CCCC2)nc(N2CCCC2)n1)c1ccc([N+](=O)[O-])cc1	–	41	–	–
CCC(=O)N1CCc2cc(S(=O)(=O)N3CCc4ccccc4C3)ccc21	–	78	–	–
Cc1cc(N2CCOCC2)ccc1/C=C1/SC(=O)NC1=O	–	–	–	–
CC(C)NC(=O)N(C)C[C@H]1Oc2cc(C#Cc3ccc(F)cc3)ccc2S(=O)(=O)N([C@H](C)CO)C[C@H]1C	·	–	–	–
O=c1c2c(nc3cc(-c4ccc(Cl)cc4)[nH]n13)CCS2	–	41	–	–
NC(=O)c1c(NC(=O)CSc2nnc(-c3ccco3)n2-c2ccccc2)sc2c1CCC2	–	36	–	–
CCc1ccc(C(=O)CSc2nc(N)cc(=O)[nH]2)cc1	–	–	–	49.0
COc1ccc2c(c1)CCCC2=O	·	–	–	–
COc1ccc(NS(=O)(=O)c2cc([N+](=O)[O-])ccc2N/N=C/c2c(C)[nH]c3ccccc23)cc1	·	–	–	76.8
COc1ccc(CC(=O)OCc2cc3ccccc3[nH]c2=O)cc1	–	–	–	–
Cc1cccc(CS(=O)(=O)c2nnc([C@H](Cc3ccccc3)NC(=O)OC(C)(C)C)o2)c1	66.9	–	·	–
COc1ccc(C2C(C#N)=C(C)NC3=C2C(=O)CC(C)(C)C3)cc1 (centres undefined)	–	102	–	–
O=S(=O)(c1ccccc1)c1nc(-c2ccccc2)oc1N1CCCCC1	–	–	–	–
O=Nc1ccc(Br)cn1	·	·	–	·
CN(N=O)C(=O)N[C@@H]1[C@@H](O)[C@H](O)[C@@H](CO)O[C@@H]1O	·	·	–	·
CC1CCN(c2ccc(C(=O)O)cc2NS(=O)(=O)c2ccccc2[N+](=O)[O-])CC1	·	·	–	·
CCCCCCC(=O)O[C@H]1CC[C@H]2[C@@H]3CCc4cc(O)ccc4[C@H]3CC[C@]12C	·	·	–	·
CC1=N/C(=C\c2ccc([N+](=O)[O-])cc2)C(=O)N1c1ccc(C)c(Cl)c1	·	·	–	·
NC1=NC[C@H](Cc2ccccc2)N1CCc1cccc(F)c1	–	63	–	–
CCN(CC)c1ccc(/C=C/c2nc3ccccc3s2)cc1	177.9	·	·	·
CC1(C)CC(c2nc(-c3ccccc3)cs2)CCS1 (centres undefined)	–	97	–	–
CC1(C)O[C@@H]2CC3C4CCC5=CC(=O)CCC5(C)[C@]4(F)C(O)CC3(C)[C@]2(C(=O)CCl)O1 (some centres undefined)	·	·	–	·
SMILES	TPT1 inhibitor	CSN deneddyl inh	Rev-erbA mod	HNF4A DNA FP
COc1ccc(S(=O)(=O)NNC(=O)c2sccc2-n2cccc2)cc1	–	–	–	30.5
Cc1cc(C(=O)OCC(=O)c2ccc(Br)s2)no1	–	–	–	–
COc1ccc(Cc2c(-c3ccccc3)nc3c4ccccc4ccn23)c(C)c1	·	–	–	–
COC(=O)C1=C(C)N(Cc2ccccc2C(F)(F)F)C(=NCc2ccc(OC)cc2)NC1c1ccc(C(F)(F)F)cc1 (centres undefined)	·	·	–	·
COc1ccccc1C(=O)N1CCC(Oc2cccnc2)CC1	·	·	–	·
CSCCC(NC(=O)c1ccco1)C(=O)NCCc1ccc(Cl)cc1 (centres undefined)	·	37	–	–
NC(=S)c1cc2ccc(O)cc2oc1=O	·	46.5	–	–
Cc1ccccc1N1CCN(C2=Nc3ccccc3Sc3ccccc32)CC1	·	·	–	·
CCN=C1SC(C(=O)Nc2ccc(Cl)c(Cl)c2)CC(=O)N1CC (centres undefined)	–	79	–	–
CCOC(=O)Nc1cc2c(cc1[N+](=O)[O-])-c1ccccc1C2=O	·	–	–	38
Cc1noc(/C=C/c2ccc(-c3ccccc3Cl)o2)c1[N+](=O)[O-]	137.5	–	·	–
Cn1c2c(c(=O)n(C)c1=O)C(C(F)(F)F)(C(F)(F)F)N=C(CCC1CCCCC1)N2	–	53.7	–	–
CC(C)C[C@H]1CNC(=S)N1C[C@H]1CCCN1C[C@H](CC(C)C)N1C[C@H](CC(C)C)N(CCc2ccccc2)C1=S	·	–	–	–
COc1cccc2cc(C(=O)N3CC(C)OC(C)C3)c(=O)oc12 (centres undefined)	–	–	–	–
CC(C)C[C@H]1CNC(=S)N1C[C@H]1CCCN1C[C@H](CC(C)C)N1C[C@H](Cc2ccccc2)N(CCc2ccccc2)C1=S	·	110	–	–
CN1/C(=C\C(=O)c2ccco2)C(C)(C)c2ccccc21	–	–	–	42
Cc1c(C)c2ccc(OCC(=O)NCc3ccccn3)cc2oc1=O	–	72	–	–
Cc1ccc(S(=O)(=O)CCC(=O)OC(C)C(=O)N2CCc3ccccc32)cc1 (centres undefined)	–	40	–	–
Cc1cc(-n2c(=O)[nH]c(=O)n(C)c2=O)ccc1Oc1ccc(SC(F)(F)F)cc1	·	·	–	·
Fc1cccc(CCN2CCNC[C@@H]2Cc2ccccc2)c1	–	38	–	–
CN(C)c1ccc(N(C)C)c(C(O)(c2ccccc2)c2ccccc2)c1	·	·	–	·
Cc1ccc(C(=O)N=c2sccn2C)cc1C	–	–	–	–
CCc1ccc(-n2ncc(Cl)c(Oc3ccc(OC)cc3)c2=O)cc1	·	·	–	·
COCCN1C(=O)Cc2c1nc(N)c1c(N)nc(N3CCN(c4ccc(F)cc4)CC3)c(C#N)c21	28	–	–	–
COCc1[nH]nc2c1C(c1cccc(C(F)(F)F)c1)N(c1ccc(OC)cc1)C2=O (centres undefined)	·	·	–	·
SMILES	TPT1 inhibitor	CSN deneddyl inh	Rev-erbA mod	HNF4A DNA FP
Clc1ccccc1Cn1c(/C=C/c2ccco2)nc2ccccc21	–	35.9	–	–
CC1(C)Cc2ccccc2C2CC(O)C(=O)N21 (centres undefined)	–	–	–	35
Nc1[nH]c(C(=O)c2ccc(Br)cc2)c(-c2ccc(Cl)cc2)c1C(=O)NCCc1c[nH]c2ccccc12	·	·	–	·
COc1ccc(-n2nc3c(N4CCC(C(=O)NCc5ccccc5C)CC4)nnc(C)c3c2C)cc1	–	116.6	·	–
Cc1ccc2nc(-c3ccccn3)c(Nc3ccccc3C)n2c1	–	–	–	39
CCOC(=O)c1c(NC(=O)Cn2c(C)nc3ccccc32)sc2c1CCC2	–	–	–	–
COc1cc2cc(NC(C)=O)cc(NCc3ccccc3)c2cc1OC	·	–	–	–
C=CCN1C(=O)C(O)(CC(=O)c2ccc(-n3cccc3)cc2)c2ccccc21 (centres undefined)	–	–	·	–
N#CCSc1ncnc2sc3c(c12)CCC3	–	38	–	–
Cc1ccc(C(=O)N=c2sccn2C)cc1S(=O)(=O)N1CCOCC1	–	–	–	37
Cc1ccc(C(=O)NCC(c2ccc(F)cc2)N2CCOCC2)cc1 (centres undefined)	–	–	–	77
CN(CC(=O)Nc1ccccc1Cl)C(=O)CSc1nc2ccccc2s1	–	–	–	–
CCCCc1nnn2c1C1c3cc(Br)ccc3CCN1C(=O)C2 (centres undefined)	·	·	–	·

From PubChem BioAssay
